Compound activity: PubChem BioAssay, Broad Institute
Many of the other results were omitted from the sample, so hits are more common in it than they were.
IDH1 R132H inh = inhibitors of IDH1 R132H reductase, primary screen, biochemical, plate reader, single point | Isocitrate dehydrogenase [NADP] cytoplasmic (Homo sapiens), O75874 | diaphorase/resazurin fluorescence, 60 min | inhibition, % at 10 µM | hit rate 0.18% among 70,000 | AID 624101, 2012; in the data active = inhibition above about 34%;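 also: 0% = DMSO and 100% = no enzyme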
Target sequence (O75874 whole entry R132H): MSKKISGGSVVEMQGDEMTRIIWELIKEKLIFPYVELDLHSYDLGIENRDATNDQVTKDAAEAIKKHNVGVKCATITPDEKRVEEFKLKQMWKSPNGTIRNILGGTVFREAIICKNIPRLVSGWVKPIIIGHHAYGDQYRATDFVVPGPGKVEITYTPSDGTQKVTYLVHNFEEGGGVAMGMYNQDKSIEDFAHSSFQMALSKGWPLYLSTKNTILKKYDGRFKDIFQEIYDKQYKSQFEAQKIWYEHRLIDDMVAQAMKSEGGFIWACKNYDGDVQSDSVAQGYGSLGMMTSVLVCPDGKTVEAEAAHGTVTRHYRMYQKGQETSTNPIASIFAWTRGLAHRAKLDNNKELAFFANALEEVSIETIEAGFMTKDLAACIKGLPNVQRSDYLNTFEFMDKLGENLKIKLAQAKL
GASC1 inh = inhibitors of GASC-1 (KDM4C) histone demethylase, primary screen, biochemical, single concentration HTS. GST-KDM4C 2-372, H3K9me3 peptide, LANCE TR-FRET. inhibition, % at 12.5 µM. hit rate 0.15% among 96,000;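 active = mean replicate inhibition above about 25%, with at least 55% of replicates also reaching it, limit read from the data, passing the limit was not always enough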
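Material: N-terminal GST-fused human GASC-1 (KDM4C) fragment, residues 2-372. Input: 10 nM enzyme. Incubation: enzyme reaction 30 min, then detection 60 min, both room temperature. Doses: one test concentration per compound. Read-out basis: inhibition from TR-FRET ratio decrease. Detection: LANCE TR-FRET, excitation 340 nm, emissions 618 and 671 nm.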
Pf Dd2 inh = P. falciparum Dd2 growth inhibitors, primary screen, SYBR Green fluorescence, single dose replicates; 72 h; active compounds read low; activity change, % at 10 µM; hit rate 2.3% among 94,000; AID 1159554, 2015; in the data active = activity change below about -80%
* hit, by the source's call; / = no result shown.

SMILES	IDH1 R132H inh	GASC1 inh	Pf Dd2 inh
C[C@@H]1CCCCO[C@H](CN(C)CC2CCCCC2)[C@H](C)CN([C@@H](C)CO)C(=O)c2cc(NC(=O)Nc3ccc(C(F)(F)F)cc3)ccc2O1	/	0	-87*
CCC(=O)NC[C@@H]1[C@@H](c2ccc(C3=CCCCC3)cc2)[C@@H](CO)N1CC1CC1	/	1	-65
Cc1ccccc1-c1cnc2c(c1)C(=O)N([C@@H](C)CO)C[C@H](C)[C@@H](CN(C)Cc1cncnc1)O2	0	5	3
C/C=C/c1ccc2c(c1)[C@H]1[C@H](CCN1C(=O)C1CCCC1)[C@@H](CO)N2	/	0	-86*
N#Cc1ccc(-c2ccc3c(c2)[C@H]2[C@H](CCN2C(=O)C2CCCC2)[C@@H](CO)N3)cc1	/	0	-56
C[C@@H]1CN([C@H](C)CO)C(=O)c2cc(NC(=O)Nc3ccc(C(F)(F)F)cc3)ccc2O[C@@H](C)CCCCO[C@H]1CN(C)C(=O)Nc1ccc(C(F)(F)F)cc1	-2	-2	-67
C[C@@H]1CCCCO[C@@H](CN(C)C(=O)Nc2cccc3ccccc23)[C@H](C)CN([C@@H](C)CO)C(=O)c2cc(NC(=O)c3ccccc3)ccc2O1	/	-2	57
C[C@@H]1CN([C@@H](C)CO)S(=O)(=O)c2ccc(/C=C/c3ccccc3)cc2O[C@@H]1CN(C)C(=O)Nc1ccc(F)cc1	1	-5	-89*
C/C=C/c1ccc2c(c1)[C@H]1[C@H](CCN1S(=O)(=O)c1ccccc1)[C@H](CO)N2	/	-1	-6
COc1ccc(Cl)cc1NC(=O)CN(C)S(=O)(=O)c1cc(C)ccc1OC	-1	/	/
C[C@H](CO)N1C[C@H](C)[C@H](CN(C)Cc2ccc(-c3ccccc3)cc2)OCc2ccccc2-c2ccccc2C1=O	/	6	-87*
C[C@@H]1CN([C@H](C)CO)S(=O)(=O)c2ccc(/C=C/c3ccccc3)cc2O[C@@H]1CN(C)C(=O)Nc1cc(F)ccc1F	-3	0	-64
CC(C)CC#Cc1ccc([C@H]2[C@@H](CO)N3CCCCN(S(=O)(=O)c4ccc(F)cc4)C[C@H]23)cc1	/	26*	-68
CCCNC(=O)Nc1ccc2c(c1)OC[C@H](C)N(CCC(F)(F)F)C[C@@H](C)[C@@H](OC)CN(C)C2=O	0	1	-9
CCCC(=O)Nc1ccc2c(c1)C(=O)N(C)C[C@@H](OC)[C@H](C)CN(Cc1cccc(F)c1)[C@H](C)CO2	0	-1	-41
COc1ccc(CN2C[C@H](C)[C@H](OC)CN(C)C(=O)c3cc(NC(=O)c4nc5ccccc5s4)ccc3OC[C@@H]2C)cc1	0	-1	-83*
CCC(=O)N(C)C[C@H]1Oc2cc(C#Cc3ccccc3)ccc2S(=O)(=O)N([C@@H](C)CO)C[C@@H]1C	0	-1	-83*
C[C@@H]1CN([C@@H](C)CO)C(=O)c2cc(NS(=O)(=O)c3ccc(Cl)cc3)ccc2O[C@@H](C)CCCCO[C@@H]1CN(C)C(=O)Nc1ccc(C(F)(F)F)cc1	/	1	-79
COc1cccc(-c2cc(NCc3ccc4c(c3)OCO4)nc(N)n2)c1	2	/	/
Cc1noc(C)c1NC(=O)N1C[C@@H](O)COC[C@H]2O[C@H](CC(=O)NCC3CC3)CC[C@@H]21	/	0	/
CCCC#Cc1cnc2c(c1)C(=O)N([C@H](C)CO)C[C@H](C)[C@@H](CN(C)S(=O)(=O)c1cccc(OC)c1)O2	/	0	-57
CCC(=O)N1[C@H](CNC(=O)CN2CCOCC2)[C@H](c2ccccc2)[C@@H]1CO	/	-1	26
C[C@@H]1CCCCO[C@@H](CN(C)CC2CCCCC2)[C@@H](C)CN([C@@H](C)CO)C(=O)c2cc(NC(=O)Nc3ccc4c(c3)OCO4)ccc2O1	/	16	-66
C[C@H](CO)N1C[C@H](C)[C@@H](CN(C)C(=O)N[C@H](C)c2ccccc2)OCc2ccccc2-c2c(n(C)c3ccccc23)C1=O	/	-1	-82*
COc1cccc(C#Cc2cnc3c(c2)C(=O)N([C@H](C)CO)C[C@H](C)[C@@H](CN(C)C(=O)C2CCCCC2)O3)c1	/	-2	-87*
SMILES	IDH1 R132H inh	GASC1 inh	Pf Dd2 inh
COc1ccc2c3c([nH]c2c1)[C@H](CO)N(C(=O)Cc1ccccc1)CC31CCN(C(=O)Nc2ccccc2F)CC1	/	-1	-91*
C[C@@H]1CN([C@H](C)CO)C(=O)Cc2cc(NC(=O)CCCCCC(=O)Nc3ccccc3N)ccc2O[C@H]1CN(C)S(=O)(=O)c1ccccc1	0	1	-41
Cc1ccccc1NC(=O)Nc1ccc2c(c1)C(=O)N(C)[C@@H]1CC[C@H](CC(=O)O)O[C@@H]1CO2	/	-3	7
CCCC#Cc1ccc2c(c1)O[C@H](CN(C)C(=O)c1ccccc1)[C@@H](C)CN([C@H](C)CO)S2(=O)=O	-2	0	-30
C[C@@H]1CCCCO[C@H](CN(C)C(=O)C2CCCCC2)[C@@H](C)CN([C@@H](C)CO)C(=O)c2cc(NC(=O)Nc3ccc(C(F)(F)F)cc3)ccc2O1	2	-1	-88*
NCC[C@H]1CC[C@@H](NC(=O)Nc2ccc(F)cc2)[C@H](CO)O1	0	1	39
c1ccc(CN2C[C@@H]3N[C@H](C2)C3c2ccc(-c3ccncc3)cc2)cc1 (stereo not given in full)	/	1	-84*
CC(C)COC(=O)N(C)C[C@@H]1OCc2ccccc2-c2ccccc2C(=O)N([C@H](C)CO)C[C@@H]1C	-3	1	-4
C[C@@H]1CN([C@@H](C)CO)C(=O)c2c(c3ccccc3n2C)-c2ccccc2CO[C@@H]1CN(C)C(=O)CCN(C)C	0	0	-79
CO[C@@H]1CN(C)C(=O)c2ccc(NC(=O)Nc3ccccc3F)cc2OC[C@@H](C)N(CCC(F)(F)F)C[C@H]1C	0	1	-85*
C[C@@H]1CN([C@H](C)CO)C(=O)Cc2cc(NC(=O)c3ccncc3)ccc2O[C@@H]1CN(C)Cc1ccc(C(=O)Nc2ccccc2N)cc1	/	0	-75
CCCNC(=O)N1[C@@H](C#N)[C@H](c2ccc(-c3ccccc3F)cc2)[C@@H]1CO	/	4	-63
CO[C@@H]1CN(C)C(=O)c2cc(NC(=O)C3CC3)ccc2OC[C@H](C)N(Cc2cc(F)ccc2F)C[C@H]1C	0	-1	-71
CN1C(=O)c2cc(NC(=O)c3ccc(F)c(F)c3)ccc2OC[C@@H]2O[C@H](CC(=O)N[C@@H]3CCN(Cc4ccccc4)C3)CC[C@@H]21	/	3	/
O=C(CC1CC1)N1CC2(C1)[C@H](c1ccccc1)[C@@H](CO)N2C(=O)c1cccnc1	/	1	-57
